An excerpt weighted towards active compounds, which were near 2.9% of everything screened.
RBBP9 inh: inhibitors of human serine hydrolase RBBP9 | hit rate 0.2% among 220,000 | O75884 | inhibition, % at 7.94 µM | recombinant RBBP9, FP-Rh probe fluorescence polarization;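 active = inhibition above the campaign mean of all tested compounds plus 3 SD, cut at about 14% in these data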;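 also: plate controls were DMSO wells with RBBP9 for no effect and wells lacking RBBP9 protein for full effect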
Target sequence (O75884 whole entry, looked up): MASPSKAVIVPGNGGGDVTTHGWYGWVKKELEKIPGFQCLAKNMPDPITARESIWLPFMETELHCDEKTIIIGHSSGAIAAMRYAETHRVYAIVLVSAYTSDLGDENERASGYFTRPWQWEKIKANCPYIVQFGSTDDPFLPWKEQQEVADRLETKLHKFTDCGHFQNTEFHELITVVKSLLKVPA
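Material: RBBP9 protein. Amount: RBBP9 at 2.5 µM in dispensed solution, before mixing. Schedule: 30 min then 45 min, 25 °C. Medium: Tris buffer pH 8.0, NaCl, Pluronic. Measured by: fluorescence polarization. Measure: percent inhibition from mP, scaled between DMSO and no-protein wells. Replication: one well per compound.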
Hck Nef HTS: human Hck-Nef kinase inhibition; P08631; Recombinant Hck-YEEI plus Nef, Z-Lyte FRET kinase assay; inhibition, % at 20 µM; hit rate 0.68% among 220,000;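 active = Hck-Nef kinase inhibition above about 50%, limit read from the data; inactive = inhibition below that limit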;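 also: 0% = DMSO with Hck plus Nef and 100% = Hck alone without Nef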
PfM18AAP inh: blocks P. falciparum M18 aspartyl aminopeptidase | hit rate 1.2% among 290,000 | recombinant PfM18AAP, H-Glu-NHMec fluorogenic cleavage | AID 1822 | inhibition, % at 7.35 µM;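 active = inhibition above the campaign mean inhibition over all tested compounds plus 3 SD, cut at about 28% in these data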;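 also: 0% = plate median of test compound wells and 100% = 2 mM ZnCl2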
Runt-CBFb FRET: blocks binding of human RUNX1 Runt domain to CBFb. Q01196+Q13951. Cerulean-Runt/Venus-CBFb FRET ratio 530/480, 1 h. inhibition, % at 20 µM. hit rate 0.46% among 220,000;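 active = inhibition over about 50% at 20 µM in the single-dose screen, limit read from the data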;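 also: 0% = DMSO wells and 100% = excess unlabeled CBFb competitor control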
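Assay system: Cerulean-Runt domain fusion protein, energy donor; Signal: fluorescence energy transfer, 422 nm excitation, 530/480 nm emission; Timing: 1 h compound exposure, room temperature; Control set: unlabeled CBFb; Medium: Tris buffer pH 7.5 with salts and BSA; Compound: single test concentration of 20 µM, 1% DMSO final; Probe or stimulus: Venus-CBFb 100 nM.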
Runt-SMMHC FRET: inhibitors of human RUNX1 Runt domain binding to CBFb-SMMHC. Cerulean-Runt/Venus-CBFb-SMMHC FRET ratio 530/480, 1 h. inhibition, % at 20 µM. hit rate 0.74% among 220,000. AID 1434;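 active = mean inhibition across duplicate retests at 20 µM reaching about 50%, limit read from the data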;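 also: 0% = DMSO wells and 100% = wells with excess untagged CBFb-SMMHC; inhibitors lower the FRET ratio by blocking Runt binding to CBFb-SMMHC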
RanGTP-Imp inh: disruptors of Ran-importin-beta complex formation – biochemical, FRET, CFP-Ran, YFP-importin-beta, homogeneous, primary screen; cell-free CFP-Ran/YFP-importin-beta FRET ratio; inhibition, % (no concentration beside the values); hit rate 1.1% among 300,000;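 active = more than half of the replicate wells show a fall in the fluorescence ratio signal beyond about 16%, limit read from the data, passing the limit was not always enough; inconclusive = exactly half of the replicate wells pass the set limit; inactive = fewer than half of replicates pass the limit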;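 also: 0% = DMSO wells and 100% = Ran loaded with GDP instead of GTP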
YIC FRET counter: counter-screen: alters YIC FRET probe signal. hit rate 40% among 1,000. IC50, µM. shares compounds with RanGTP-Imp inh. AID 435026. Purified YIC probe, intramolecular FRET ratio YFP/CFP;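 active = fitted half-maximal inhibitory concentration no more than tenfold above the top dose tested; inconclusive = flat fit with 30 to 70% activity, or poor fit; inactive = half-maximal concentration beyond tenfold above the top dose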
* = called active by the depositor; ? = inconclusive; . = no result shown.

SMILES	RBBP9 inh	Hck Nef HTS	PfM18AAP inh	Runt-CBFb FRET	Runt-SMMHC FRET	RanGTP-Imp inh	YIC FRET counter
Cc1ccc(S(=O)(=O)N2C(=O)/C(=C3\SC(=S)NC3=O)c3ccccc32)cc1	-9.5	29.1	0.6	-2.0	-8.6	-0.6	.
CCOC(=O)N1CCN(c2cc(=O)n(-c3ccccc3C)c(=O)[nH]2)CC1	-2.0	18.3	6.6	-0.1	2.2	36.3*	>50
COC(=O)C1=CN(Cc2ccc(C)cc2)C=C(C(=O)OC)C1c1ccc(F)c(F)c1	.	.	5.0	.	.	?	.
COc1ccc(-n2nc(C(=O)NCC(=O)NCCCN3CC(C)CC(C)C3)c3ccccc3c2=O)cc1OC (stereo unspecified)	.	.	2.1	.	.	0.2	.
COC(=O)Cn1c(=O)c2c(nc3n2CCCN3CCc2ccccc2)n(C)c1=O	.	.	-0.1	.	.	25.3*	>50
CC(=O)NCC(=O)NNC1CC(=O)N(c2cccc(Cl)c2)C1=O (stereo unspecified)	-12.3	14.8	9.2	1.4	2.8	5.7	.
O=C1/C(=C/c2cccs2)Sc2ccccc21	-8.9	5.5	5.6	-1.1	-2.8	18.8*	?
CC1CCCC(C)N1/N=C/c1ccccc1Br (stereo unspecified)	.	.	-2.0	.	.	2.2	.
COc1cc(C(O)c2nc3ccccc3s2)cc(OC)c1OC (stereo unspecified)	-1.1	15.2	-2.5	-0.7	0.6	3.8	.
O=S(=O)(Nc1nnc(C2CCCCC2)s1)c1ccc(F)cc1	.	.	4.2	.	.	0.3	.
O=c1cc(CN2CCN(Cc3ccccc3)CC2)c2ccc(O)cc2o1	.	.	6.9	.	.	38.2*	10.2*
Cc1cc(/C=C2\SC(=O)N(C)C2=O)c(C)n1-c1ccc(S(N)(=O)=O)cc1	.	.	5.7	.	.	-3.3	.
CC1(C)Cc2c(c(N3CCCC3)nc3sc(C(=O)Nc4ccccc4)c(N)c23)CO1	.	.	22.6	.	.	-7.8	.
O=C(Nc1nncs1)c1ccc2c(c1)OCO2	.	.	28.7*	.	.	1.3	.
CCn1cc(S(=O)(=O)c2ccc(C)cc2)c(=O)c2cc(OC)ccc21	.	.	1.6	.	.	?	.
Cc1cc(C)c2c(N)c(C(=O)Nc3ccccc3Br)sc2n1	.	.	-9.5	.	.	4.3	.
COc1ccc(CCNC2CC(=O)N(CCc3ccccc3)C2=O)cc1OC (stereo unspecified)	-7.3	-0.6	-151.3	0.6	-2.5	?	.
COC(=O)Cc1c(C)c2ccc(O)c(CNCc3ccc(OC)c(OC)c3)c2oc1=O	.	.	-12.3	.	.	32.6*	7.33*
N#Cc1sc2nc(-c3ccccc3)cc(-c3ccco3)c2c1N	-4.9	3.5	5.5	20.2	-15.5	-64.9	.
CCN(CC)c1ccc(/C=N/NC(=O)c2ccc3nc[nH]c3c2)c(O)c1	6.9	8.2	18.0	42.6	61.7*	37.8*	13.3*
Oc1ccc(C2=NN(c3ccccc3)C(c3ccc(F)cc3)C2)cc1 (stereo unspecified)	.	.	17.7	.	.	-3.4	.
C=CCNc1sc(C(=O)c2ccc(Br)s2)c(N)c1C#N	2.3	1.3	-8.3	-2.2	-23.9	19.0*	5.57*
O=C(C1CCCCC1)N1CC(=O)N2CCc3ccccc3C2C1 (stereo unspecified)	-4.7	-1.2	1.4	-0.3	2.6	20.6*	>50
CSc1cccc(NC(=S)N2CCC(N(C)C(C)C)CC2)c1	-8.7	17.1	10.9	-1.0	-2.1	-2.4	.
CCC(C)c1ccc(OCC(=O)O)cc1 (stereo unspecified)	1.4	12.7	5.0	3.2	-3.0	24.4*	>50
CC1=C(C(=O)N(C)C)C(c2ccc(C)s2)NC(=S)N1 (stereo unspecified)	-2.7	22.9	-3.7	0.8	1.0	-1.4	.
CCOC(=O)N1CCN(CCC(=O)Nc2cc(C)ccc2C)CC1	.	.	-2.1	.	.	1.1	.
O=C(CCNC(=O)c1ccc(Br)cc1)NCCCSc1ccccc1	.	.	.	.	.	-2.0	.
COC(=O)C1=CN(C2CC2)C=C(C(=O)OC)C1c1ccc(C(F)(F)F)cc1	-14.2	25.6	-13.6	80.4*	122.9*	26.1*	19.1*
CCOC(=O)c1ccc(NC(=O)CSc2nnc(C3CCCCC3)n2C)cc1	6.6	16.4	-0.8	-1.1	-4.3	16.4*	>50
